According to ChEMBL document CHEMBL5724801, “EUbOPEN Chemogenomics Library - Multiplex” (2024):
“And” between values parts separate entries of the source, which are not always exact repeats. Identical values can stand only once.

Test system: HEK-293T
Experiment: Multiplex assay against HEK293T
Type: toxicity, cell-based
Details: human
How it was run: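 At seeding, live cells were stained with Hoechst33342, BioTracker Green Microtubule Cytoskeleton Dye, MitoTracker Red and Annexin V Alexa Fluor 680. After compound addition they were imaged on a CQ1 microscope at 37°C and 5% CO2, and CellPathfinder machine-learning gating sorted them into Hoechst high-intensity objects or normal cells, with normal cells further split into healthy, pyknosed or fragmented nuclei and pyknosed cells into mitotic or apoptotic. Tubulin, mitochondrial-mass and membrane-permeability phenotypes are given as per cents of cells with healthy nuclei.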

[1] = 12 h, 1 µM, compound concentration 1 uM
[2] = 12 h, 10 µM, compound concentration 10 uM
[3] = 24 h, 1 µM, compound concentration 1 uM
[4] = 24 h, 10 µM, compound concentration 10 uM
[5] = 48 h, 1 µM, compound concentration 1 uM
[6] = 48 h, 10 µM, compound concentration 10 uM

## Nc1nccc(-c2ccn3c(N)nccc23)n1
[1]
  Population Apoptotic (%): 15.46% and 10.1%
  Population Fragmented Nuclei (%): 3.18% and 4.55%
  Population Healthy Nuclei (%): 68.79% and 31.17%
  Population Hoechst High Intensity Objects (%): 0%
  Population Membrane Permeable-Phenotype (%): 0.42% and 2.08%
  Population Mitochondria Different-Phenotype (%): 32.35% and 27.08%
  Population Mitotic Cells (%): 84.54% and 89.9%
  Population Normal (%): 100%
  Population Pyknosed Nuclei (%): 28.03% and 64.29%
  Total Cell Count: 346 and 154
[2]
  Population Apoptotic (%): 15.73% and 12.77%
  Population Fragmented Nuclei (%): 2.41% and 4.48%
  Population Healthy Nuclei (%): 66.9% and 25.37%
  Population Hoechst High Intensity Objects (%): 0.34% and 0%
  Population Membrane Permeable-Phenotype (%): 1.03% and 0%
  Population Mitochondria Different-Phenotype (%): 38.66% and 17.65%
  Population Mitotic Cells (%): 84.27% and 87.23%
  Population Normal (%): 99.66% and 100%
  Population Pyknosed Nuclei (%): 30.69% and 70.15%
  Total Cell Count: 291 and 134
[3]
  Population Apoptotic (%): 20.19% and 15.91%
  Population Fragmented Nuclei (%): 1.49% and 2.84%
  Population Healthy Nuclei (%): 76.43% and 34.75%
  Population Hoechst High Intensity Objects (%): 0% and 2.08%
  Population Membrane Permeable-Phenotype (%): 1.11% and 4.08%
  Population Mitochondria Different-Phenotype (%): 17.78% and 20.41%
  Population Mitotic Cells (%): 79.81% and 84.09%
  Population Normal (%): 100% and 97.92%
  Population Pyknosed Nuclei (%): 22.08% and 62.41%
  Population Tubulin-Different-Phenotype (%): 14.44% and 12.24%
[4]
  Population Apoptotic (%): 20.31% and 14.47%
  Population Fragmented Nuclei (%): 1.23% and 6.87%
  Population Healthy Nuclei (%): 79.14% and 35.11%
  Population Hoechst High Intensity Objects (%): 0.61% and 0%
  Population Membrane Permeable-Phenotype (%): 0% and 2.17%
  Population Mitochondria Different-Phenotype (%): 20.93% and 19.57%
  Population Mitotic Cells (%): 79.69% and 85.53%
  Population Normal (%): 99.39% and 100%
  Population Pyknosed Nuclei (%): 19.63% and 58.02%
  Population Tubulin-Different-Phenotype (%): 11.63% and 8.7%
  Total Cell Count: 328 and 131
[5]
  Population Apoptotic (%): 8% and 18.75%
  Population Fragmented Nuclei (%): 5.17% and 4.03%
  Population Healthy Nuclei (%): 89.44% and 63.76%
  Population Hoechst High Intensity Objects (%): 0.11% and 0.67%
  Population Membrane Permeable-Phenotype (%): 5.66% and 3.16%
  Population Mitochondria Different-Phenotype (%): 18.92% and 21.05%
  Population Mitotic Cells (%): 92% and 81.25%
  Population Normal (%): 99.89% and 99.33%
[6]
  Population Apoptotic (%): 20% and 39.39%
  Population Fragmented Nuclei (%): 5.81% and 7.8%
  Population Healthy Nuclei (%): 85.77% and 68.79%
  Population Hoechst High Intensity Objects (%): 0.37% and 1.4%
  Population Membrane Permeable-Phenotype (%): 1.31% and 2.06%
  Population Mitochondria Different-Phenotype (%): 36.24% and 23.71%
  Population Mitotic Cells (%): 80% and 60.61%
  Population Normal (%): 99.63% and 98.6%
  Population Pyknosed Nuclei (%): 8.43% and 23.4%

## COC[C@@H](CC(C)C)NC1=N/C(=C\c2ccc3ncsc3c2)C(=O)N1C
[1]
  Population Apoptotic (%): 13.64% and 37.5%
  Population Fragmented Nuclei (%): 6.45% and 8%
  Population Healthy Nuclei (%): 58.06% and 23.43%
  Population Hoechst High Intensity Objects (%): 0.8% and 0%
  Population Membrane Permeable-Phenotype (%): 0.69% and 2.44%
  Population Mitotic Cells (%): 86.36% and 62.5%
  Population Normal (%): 99.2% and 100%
  Population Pyknosed Nuclei (%): 35.48% and 68.57%
  Population Tubulin-Different-Phenotype (%): 6.94% and 14.63%
  Total Cell Count: 250 and 175
[2]
  Population Apoptotic (%): 25.51% and 35.09%
  Population Fragmented Nuclei (%): 88.19% and 92.28%
  Population Healthy Nuclei (%): 3.54% and 1.77%
  Population Hoechst High Intensity Objects (%): 4.51% and 10.38%
  Population Membrane Permeable-Phenotype (%): 0% and 5.88%
  Population Mitochondria Different-Phenotype (%): 0%
  Population Mitotic Cells (%): 74.49% and 64.91%
  Population Normal (%): 95.49% and 89.62%
  Population Pyknosed Nuclei (%): 8.27% and 5.95%
  Population Tubulin-Different-Phenotype (%): 16.67% and 5.88%
  Total Cell Count: 1241 and 1069
[3]
  Population Apoptotic (%): 46.3% and 34.07%
  Population Fragmented Nuclei (%): 6.23% and 6.63%
  Population Healthy Nuclei (%): 76.07% and 38.55%
  Population Hoechst High Intensity Objects (%): 2.87% and 1.19%
  Population Membrane Permeable-Phenotype (%): 0.43% and 1.56%
  Population Mitochondria Different-Phenotype (%): 19.83% and 7.81%
  Population Mitotic Cells (%): 53.7% and 65.93%
  Population Normal (%): 97.13% and 98.81%
  Population Tubulin-Different-Phenotype (%): 19.4% and 12.5%
  Total Cell Count: 314 and 168
[4]
  Population Apoptotic (%): 41.88% and 34.04%
  Population Fragmented Nuclei (%): 84.82% and 94.42%
  Population Healthy Nuclei (%): 4.67% and 1.42%
  Population Hoechst High Intensity Objects (%): 5.28% and 8.58%
  Population Membrane Permeable-Phenotype (%): 9.62% and 0%
  Population Mitochondria Different-Phenotype (%): 5.77% and 0%
  Population Mitotic Cells (%): 58.12% and 65.96%
  Population Normal (%): 94.72% and 91.42%
  Population Pyknosed Nuclei (%): 10.51% and 4.16%
  Population Tubulin-Different-Phenotype (%): 15.38% and 0%
  Total Cell Count: 1175 and 1236
[5]
  Population Apoptotic (%): 43.33% and 39.58%
  Population Fragmented Nuclei (%): 10.02% and 10.37%
  Population Healthy Nuclei (%): 83.97% and 54.07%
  Population Hoechst High Intensity Objects (%): 2.16% and 8.16%
  Population Membrane Permeable-Phenotype (%): 3.34% and 1.37%
  Population Mitochondria Different-Phenotype (%): 36.28% and 26.03%
  Population Mitotic Cells (%): 56.67% and 60.42%
  Population Normal (%): 97.84% and 91.84%
[6]
  Population Fragmented Nuclei (%): 90.84% and 92.95%
  Population Healthy Nuclei (%): 2.22% and 3.18%
  Population Hoechst High Intensity Objects (%): 6.5% and 11.42%
  Population Membrane Permeable-Phenotype (%): 6.67% and 0%
  Population Mitochondria Different-Phenotype (%): 23.33% and 0%
  Population Normal (%): 93.5% and 88.58%
  Population Pyknosed Nuclei (%): 6.95% and 3.87%
  Population Tubulin-Different-Phenotype (%): 10% and 2.38%
  Total Cell Count: 1447 and 1489
